Results as given in ChEMBL document CHEMBL1128343, “Synthesis, properties, and pharmacokinetic studies of N2-phenylguanine derivatives as inhibitors of herpes simplex virus thymidine kinases” (J Med Chem, 1995).

Assays:
[1] = biological target: T1, Thymidine kinase (Human alphaherpesvirus 1, UniProt Q9QNF7); assay: Inhibition of HSV-1 thymidine kinase, 1 uM [3H]thymidine and ATP as phosphate donor
T1 sequence (Q9QNF7 whole entry): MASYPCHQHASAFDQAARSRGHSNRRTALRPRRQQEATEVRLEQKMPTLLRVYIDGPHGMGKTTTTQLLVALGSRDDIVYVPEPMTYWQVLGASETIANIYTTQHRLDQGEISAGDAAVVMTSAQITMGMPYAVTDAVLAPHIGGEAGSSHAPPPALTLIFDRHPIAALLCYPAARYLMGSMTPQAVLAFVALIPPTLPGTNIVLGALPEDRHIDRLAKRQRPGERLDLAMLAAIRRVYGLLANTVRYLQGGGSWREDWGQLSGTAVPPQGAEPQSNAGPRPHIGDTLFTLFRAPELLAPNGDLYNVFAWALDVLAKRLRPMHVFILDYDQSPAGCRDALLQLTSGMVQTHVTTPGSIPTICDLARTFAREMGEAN

[2] = biological target: T2, Thymidine kinase (Human herpesvirus 2, UniProt Q6L709); assay: Inhibition of HSV-2 thymidine kinase, 2 uM [3H]thymidine and ATP as phosphate donor; design: species or system Human alphaherpesvirus 2
T2 sequence (Q6L709 whole entry): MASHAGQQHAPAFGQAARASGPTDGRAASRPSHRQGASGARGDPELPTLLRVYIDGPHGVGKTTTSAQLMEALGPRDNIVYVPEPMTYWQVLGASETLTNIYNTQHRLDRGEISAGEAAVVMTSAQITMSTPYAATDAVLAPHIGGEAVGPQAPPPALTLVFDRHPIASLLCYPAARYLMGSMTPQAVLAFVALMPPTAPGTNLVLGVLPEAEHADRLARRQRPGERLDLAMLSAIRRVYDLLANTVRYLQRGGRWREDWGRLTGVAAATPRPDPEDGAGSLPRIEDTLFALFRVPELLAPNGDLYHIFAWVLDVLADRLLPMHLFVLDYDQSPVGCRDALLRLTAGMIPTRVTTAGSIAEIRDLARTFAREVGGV
Procedure, shortened: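 TK purified by affinity column from HSV2-infected HeLa cells. Activity measured by DE-81 filter binding as phosphorylation of limiting 2 µM [3H]TdR with ATP as phosphate donor. Inhibitors were diluted from DMSO stocks, with matching DMSO in controls.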

[3] = Volume of distribution in mice plasma was determined at 40 mg/kg after intravenous administration with saline(pH=11.4) as vehicle; assay type: ADME, organism-based; design: dose 40 mg/kg, route intravenous; settings: mouse
Procedure, shortened: (§1)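 Male CD-1 mice (~25 g) received 40 mg/kg iv via the tail vein, dissolved at 10 mg/mL in saline pH 11.4 or 90% aqueous DMSO. Blood was taken at intervals after decapitation, and plasma was diluted 10-fold. Drug was quantified by C8 reverse-phase HPLC with UV at 275 nm. C0 and ke came from a log-linear fit of all points; t1/2 = ln2/ke and Vd = dose/C0.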

[4] = test system: Mus musculus; assay: Plasma concentration at time-0 was measured in mice at 100 mg/kg after intraperitoneal administration with saline(pH=11.4) as vehicle; assay type: ADME, organism-based; design: dose 100 mg/kg, route intraperitoneal; settings: in vivo, ip, pH 11.4, 100 mg/kg, read-out: Co
Procedure, shortened: (§2)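 Male CD-1 mice (~25 g) received 100 mg/kg ip as a solution in saline pH 11.4 or 90% DMSO. Plasma was collected at intervals after decapitation, diluted 10-fold and stored at −21 °C. Drug was measured by C8 reverse-phase HPLC with UV at 275 nm against spiked-plasma standards (0.11–56 µM). C0 and ke came from least-squares regression of the terminal log-linear phase; t1/2 = ln2/ke.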

[5] = test system: Mus musculus; assay: Plasma concentration at time-0 was measured in mice at 40 mg/kg after intravenous administration with saline(pH=11.4) as vehicle; assay type: ADME, organism-based; design: dose 40 mg/kg, route intravenous; settings: in vivo, pH 11.4, 40 mg/kg, read-out: Co; procedure, shortened: as §1
[6] = Half life in mice plasma was determined at 40 mg/kg after intravenous administration with saline(pH=11.4) as vehicle; assay type: ADME, organism-based; design: dose 40 mg/kg, route intravenous; settings: mouse; procedure, shortened: as §1
[7] = Half life in mice plasma was determined at 100 mg/kg after intraperitoneal administration with saline(pH=11.4) as vehicle; assay type: ADME, organism-based; design: dose 100 mg/kg, route intraperitoneal; settings: mouse, ip; procedure, shortened: as §2
[8] = Half life in mice plasma was determined at 100 mg/kg after intraperitoneal administration with 90% DMSO as vehicle; settings: mouse, ip
[9] = test system: Mus musculus; assay: Plasma concentration at time-0 was measured in mice at 40 mg/kg after intravenous administration with 90% DMSO as vehicle; assay type: ADME, organism-based; design: dose 40 mg/kg, route intravenous; settings: in vivo, read-out: Co; procedure, shortened: as §1
[10] = test system: Mus musculus; assay: Plasma concentration at time-0 was measured in mice at 100 mg/kg after intraperitoneal administration with 90% DMSO as vehicle; settings: in vivo, ip, read-out: Co
[11] = Volume of distribution in mice plasma was determined at 40 mg/kg after intravenous administration with 90% DMSO as vehicle; assay type: ADME, organism-based; design: dose 40 mg/kg, route intravenous; settings: mouse; procedure, shortened: as §1
[12] = Half life in mice plasma was determined at 40 mg/kg after intravenous administration with 90% DMSO as vehicle; assay type: ADME, organism-based; design: dose 40 mg/kg, route intravenous; settings: mouse; procedure, shortened: as §1
[13] = test system: Mus musculus; assay: Plasma concentration at time-0 was measured in mice at 100 mg/kg after intraperitoneal administration with 90% DMSO as vehicle; assay type: ADME, organism-based; design: dose 100 mg/kg, route intraperitoneal; settings: in vivo, ip, read-out: Co; procedure, shortened: as §2

Structure (SMILES): O=c1[nH]c(Nc2cccc(CC(F)(F)F)c2)nc2nc[nH]c12
- IC50 [1]: 0.45 µM
- IC50 [2]: 1 µM

Structure (SMILES): O=c1[nH]c(Nc2cccc(C(F)F)c2)nc2nc[nH]c12
- IC50 [1]: 2.8 µM
- IC50 [2]: 3.9 µM

Structure (SMILES): C=CCn1cnc2c(=O)[nH]c(Nc3ccccc3)nc21
- IC50 [2]: 0.18 µM

Structure (SMILES): O=c1[nH]c(Nc2ccccc2)nc2c1ncn2CC(O)CSCCO (stereo unspecified)
- IC50 [1]: 1.6 µM
- IC50 [2]: 1.6 µM

Structure (SMILES): O=C(O)Cn1cnc2c(=O)[nH]c(Nc3ccccc3)nc21
- IC50 [1]: 12.4 µM
- IC50 [2]: 9.8 µM

Structure (SMILES): O=c1[nH]c(Nc2cccc(OC(F)(F)F)c2)nc2nc[nH]c12
- IC50 [1]: 2.3 µM
- IC50 [2]: 6.3 µM

Structure (SMILES): O=c1[nH]c(Nc2cccc(C(Cl)C(F)(F)Cl)c2)nc2nc[nH]c12 (stereo unspecified)
- IC50 [1]: 0.65 µM
- IC50 [2]: 0.47 µM

Structure (SMILES): COCCn1cnc2c(=O)[nH]c(Nc3ccccc3)nc21
- IC50 [1]: 0.61 µM
- IC50 [2]: 2.7 µM

Structure (SMILES): O=c1[nH]c(Nc2cccc(C(Cl)=C(Cl)Cl)c2)nc2[nH]cnc12
- IC50 [1]: 70 µM
- IC50 [2]: 70 µM

Structure (SMILES): O=c1[nH]c(Nc2ccccc2)nc2c1ncn2CC(O)CO (stereo unspecified)
- IC50 [1]: 1.7 µM
- IC50 [2]: 3.5 µM

Structure (SMILES): O=C1N=C(Nc2cccc(C(F)(F)F)c2)N=C2C1N=CN2[C@H]1C[C@H](O)[C@@H](CO)O1 (stereo partly specified)
- IC50 [1]: 4 µM
- IC50 [2]: 2 µM

Structure (SMILES): O=C1N=C(Nc2ccccc2)N=C2C1N=CN2[C@H]1C[C@H](O)[C@@H](CO)O1 (stereo partly specified)
- Vd [3]: 0.4 L/kg
- concentration [4]: 11.7 µM
- concentration [5]: 174 µM
- half-life [6]: 7.5 min
- half-life [7]: 60 min

Structure (SMILES): O=c1[nH]c(Nc2ccccc2)nc2c1ncn2CCO
- half-life [8]: 21 min
- concentration [9]: 44.7 µM
- concentration [10]: 100 µM
- Vd [11]: 3.3 L/kg
- half-life [12]: 15 min

Structure (SMILES): O=c1[nH]c(Nc2cccc(C(F)(F)F)c2)nc2nc[nH]c12
- Vd [3]: 3 L/kg
- concentration [4]: 10.2 µM
- concentration [5]: 54.2 µM
- half-life [6]: 25 min

Structure (SMILES): O=c1[nH]c(Nc2ccccc2)nc2c1ncn2CCCCO
- concentration [9]: 49.5 µM
- concentration [13]: 30.5 µM
- Vd [11]: 2.7 L/kg
- half-life [12]: 14 min

Structure (SMILES): OCCn1cnc2c(O)nc(Nc3cccc(C(F)(F)F)c3)nc21
- IC50 [1]: 4.7 µM
- IC50 [2]: 20.4 µM
